Measured values taken from paper PMC11348385 (RSC Advances, 2024).
“And” between values parts separate entries of the source, which are not always exact repeats. Identical values can stand only once.

Key:
VEGFR-2 = VEGFR-2 (Homo sapiens, UniProt P35968); test: In vitro VEGFR-2 kinase assay; assay type: biochemical
MCF-7 cell line = test: MTT colorimetric cytotoxicity assay, MCF-7; assay type: cell-based, human; conditions: for Selectivity index: folds more toxic regarding MCF-7 than VERO cells: VERO vs MCF-7; for IC50: Homo sapiens, MCF7, 72 h, read-out: IC50 MCF-7; for selectivity class against MCF-7: high SI ≥ 5, moderate SI > 2, low SI < 2, vs VERO
HepG2 cell line = test: MTT colorimetric cytotoxicity assay, HepG2; assay type: cell-based, human; conditions: for IC50: Homo sapiens, HepG2, 72 h, read-out: IC50 HepG2; for Selectivity index: folds toxic in HepG2 than in VERO cells: VERO vs HepG2; for selectivity class against HepG2: high SI ≥ 5, moderate SI > 2, low SI < 2, vs VERO
BAX/Bcl-2 ratio = BAX/Bcl-2 ratio in MCF-7 cells; assay type: cell-based, human; conditions: MCF-7, IC50 of 4b
In short: (§1)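 Test compound given to MCF-7 cells for 24 h; Bax and Bcl-2 expression levels then determined. Each is expressed as fold change versus untreated control cells, and the Bax/Bcl-2 ratio is calculated from these fold changes.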

MCF-7 cells [1] = test: Annexin V / propidium iodide double staining apoptosis assay; assay type: cell-based, human; conditions: MCF-7, IC50 of 4b, 24 h
BAX = BAX expression level in MCF-7 cells; assay type: cell-based, human; conditions: MCF-7, IC50 of 4b
In short: as §1

MCF-7 cells [2] = test: Cell cycle distribution; assay type: cell-based, human; conditions: MCF-7, 2.3 μM 4b, 24 h, mean ± SEM
In short: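 MCF-7 cells treated with 2.3 μM test compound for 24 h, harvested and stained with propidium iodide. DNA content was analysed for distribution across G1, S and G2/M phases, with an untreated control alongside. Values are mean ± SEM of three independent experiments.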

Bcl-2 = Bcl-2 expression level in MCF-7 cells; assay type: cell-based, human; conditions: MCF-7, IC50 of 4b, 24 h, mean ± SEM

Chain of VEGFR-2 (P35968 20-1356): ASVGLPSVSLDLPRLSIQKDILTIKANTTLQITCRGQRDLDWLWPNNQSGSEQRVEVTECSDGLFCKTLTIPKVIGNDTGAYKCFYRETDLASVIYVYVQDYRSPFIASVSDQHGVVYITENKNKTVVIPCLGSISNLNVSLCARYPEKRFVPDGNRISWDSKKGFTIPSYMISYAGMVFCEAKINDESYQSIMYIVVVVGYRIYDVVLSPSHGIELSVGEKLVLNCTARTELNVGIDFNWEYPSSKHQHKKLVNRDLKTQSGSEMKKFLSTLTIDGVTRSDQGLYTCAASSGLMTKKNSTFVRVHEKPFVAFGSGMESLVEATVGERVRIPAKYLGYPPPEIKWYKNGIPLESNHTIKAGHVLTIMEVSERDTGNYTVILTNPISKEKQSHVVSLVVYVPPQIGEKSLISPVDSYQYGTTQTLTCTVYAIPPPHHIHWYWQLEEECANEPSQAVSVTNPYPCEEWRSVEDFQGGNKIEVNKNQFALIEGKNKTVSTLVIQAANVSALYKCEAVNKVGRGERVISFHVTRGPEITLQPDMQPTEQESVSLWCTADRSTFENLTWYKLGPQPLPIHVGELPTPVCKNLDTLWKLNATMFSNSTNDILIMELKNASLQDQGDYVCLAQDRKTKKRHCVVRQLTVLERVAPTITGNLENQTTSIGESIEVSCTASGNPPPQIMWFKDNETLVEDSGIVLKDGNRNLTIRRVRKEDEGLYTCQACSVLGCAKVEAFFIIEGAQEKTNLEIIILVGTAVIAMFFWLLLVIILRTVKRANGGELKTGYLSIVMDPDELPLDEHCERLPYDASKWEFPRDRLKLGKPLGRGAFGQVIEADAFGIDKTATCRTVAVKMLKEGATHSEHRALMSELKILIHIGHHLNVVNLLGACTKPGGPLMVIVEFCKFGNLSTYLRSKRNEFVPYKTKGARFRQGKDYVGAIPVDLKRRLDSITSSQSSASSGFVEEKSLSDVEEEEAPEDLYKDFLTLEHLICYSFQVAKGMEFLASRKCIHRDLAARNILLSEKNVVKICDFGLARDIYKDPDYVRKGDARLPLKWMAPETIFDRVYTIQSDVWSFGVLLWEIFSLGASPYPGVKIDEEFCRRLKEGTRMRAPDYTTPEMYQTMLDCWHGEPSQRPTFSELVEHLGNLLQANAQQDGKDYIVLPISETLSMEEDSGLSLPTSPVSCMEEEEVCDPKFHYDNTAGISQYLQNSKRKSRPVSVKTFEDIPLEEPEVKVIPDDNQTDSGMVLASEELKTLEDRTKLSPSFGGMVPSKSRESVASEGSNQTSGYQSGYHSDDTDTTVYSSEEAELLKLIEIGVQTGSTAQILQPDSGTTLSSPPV

Structure (SMILES)	IC50 (VEGFR-2) [nM]	Selectivity index: folds more toxic regarding MCF-7 than VERO cells (MCF-7 cell line) [folds]	IC50 (HepG2 cell line) [nM]	Selectivity index: folds toxic in HepG2 than in VERO cells (HepG2 cell line) [folds]	IC50 (MCF-7 cell line) [nM]	selectivity class against MCF-7 (MCF-7 cell line)	also measured
O=c1nc(-c2ccc(Nc3nnc(-c4ccc(Cl)cc4)c4ccccc34)cc2)cc(-c2ccccc2)[nH]1 [Compound 4a, 4-(4-[{4-(4-Chlorophenyl)phthalazin-1-yl}amino]phenyl)-6-phenylpyrimidin-2(1H)-one]	150 ± 30	25.00	290 ± 10	13.79			
O=c1nc(-c2ccc(Nc3nnc(-c4ccc(Cl)cc4)c4ccccc34)cc2)cc(-c2ccc(Cl)cc2)[nH]1 [Compound 4b, 6-(4-Chlorophenyl)-4-(4-[{4-(4-chlorophenyl)phthalazin-1-yl}amino]phenyl)pyrimidin-2(1H)-one]	90 ± 20	50.00	60 ± 10	50.00	60 ± 10		boost of Bax/Bcl2 ratio compared to the control (BAX/Bcl-2 ratio): approximately 8 folds; Gene expression fold change BAX/Bcl-2 ratio (BAX/Bcl-2 ratio; 24 h, mean ± SEM): 8.25 ± 0.71; early apoptosis, folds over the control (MCF-7 cells [1]): more than 25 folds; % Apoptosis Early (MCF-7 cells [1]; mean ± SEM): 15.06% and 15.06 ± 0.91%; % Apoptosis Late (MCF-7 cells [1]; mean ± SEM): 6.72 ± 0.31%; % Necrosis (MCF-7 cells [1]; mean ± SEM): 4.66% and 4.66 ± 0.19%; boost of Bax level vs control (BAX): approximately 3 folds; Gene expression fold change BAX (BAX; 24 h, mean ± SEM): 3.3282 ± 0.67; DNA content % G1 (MCF-7 cells [2]): 53.96 ± 2.15%; DNA content % S (MCF-7 cells [2]): 39.12 ± 1.92%; Gene expression fold change Bcl-2 (Bcl-2): 0.374 ± 0.02
Clc1ccc(-c2nnc(Nc3ccc(C4=NNC(c5ccc(Cl)cc5)C4)cc3)c3ccccc23)cc1 (stereo not drawn) [Compound 3b, 4-(4-Chlorophenyl)-N-(4-(5-(4-chlorophenyl)-4,5-dihydro-1H-pyrazol-3-yl)phenyl)phthalazin-1-amine]	800 ± 50	5.12		5.31	830 ± 20		
Clc1ccc(-c2nnc(Nc3ccc(C4=NNC(c5ccccc5)C4)cc3)c3ccccc23)cc1 (stereo not drawn) [Compound 3a, 4-(4-Chlorophenyl)-N-(4-(5-phenyl-4,5-dihydro-1H-pyrazol-3-yl)phenyl)phthalazin-1-amine]	1250 ± 50	4.09	1270 ± 30	3.74	1160 ± 10	moderate selectivity	selectivity class against HepG2 (HepG2 cell line): moderate selectivity
S=c1nc(-c2ccc(Nc3nnc(-c4ccc(Cl)cc4)c4ccccc34)cc2)cc(-c2ccccc2)[nH]1 [Compound 5a, 4-(4-[{4-(4-Chlorophenyl)phthalazin-1-yl}amino]phenyl)-6-phenylpyrimidin-2(1H)-thione]	750 ± 50	4.79	800 ± 20	5.15	860 ± 10	moderate selectivity	
Oc1ccc(C2CC(c3ccc(Nc4nnc(-c5ccc(Cl)cc5)c5ccccc45)cc3)=NN2)cc1 (stereo not drawn) [Compound 3d, 4-(3-[4-{(4-[4-Chlorophenyl]phthalazin-1-yl)amino}phenyl]-4,5-dihydro-1H-pyrazol-5-yl)phenol]	700 ± 50	5.88	150	29.00	740 ± 10		
Oc1ccccc1C1CC(c2ccc(Nc3nnc(-c4ccc(Cl)cc4)c4ccccc34)cc2)=NN1 (stereo not drawn) [Compound 3c, 2-(3-[4-{(4-[4-Chlorophenyl]phthalazin-1-yl)amino}phenyl]-4,5-dihydro-1H-pyrazol-5-yl)phenol]	840 ± 50	4.67	1250 ± 20	3.29	880 ± 30	moderate selectivity	selectivity class against HepG2 (HepG2 cell line): moderate selectivity
COc1ccc(C2CC(c3ccc(Nc4nnc(-c5ccc(Cl)cc5)c5ccccc45)cc3)=NN2)cc1 (stereo not drawn) [Compound 3e, 4-(4-Chlorophenyl)-N-(4-[5-{4-methoxyphenyl}-4,5-dihydro-1H-pyrazol-3-yl]phenyl)phthalazin-1-amine]	120 ± 20	40.25		16.95	80 ± 10		
CNC(=O)c1cc(Oc2ccc(NC(=O)Nc3ccc(Cl)c(C(F)(F)F)c3)cc2)ccn1 [Sorafenib, sorafenib, reference compound]			30 ± 10		50 ± 10		
S=c1nc(-c2ccc(Nc3nnc(-c4ccc(Cl)cc4)c4ccccc34)cc2)cc(-c2ccc(Cl)cc2)[nH]1 [Compound 5b, 6-(4-Chlorophenyl)-4-(4-[{4-(4-chlorophenyl)phthalazin-1-yl}amino]phenyl)pyrimidin-2(1H)-thione]	130 ± 30	28.64	150 ± 10	21.00	110 ± 10		
